In ChEMBL document CHEMBL4428067, “Drug Discovery against Psoriasis: Identification of a New Potent FMS-like Tyrosine Kinase 3 (FLT3) Inhibitor, 1-(4-((1H-Pyrazolo[3,4-d]pyrimidin-4-yl)oxy)-3-fluorophenyl)-3-(5-(tert-butyl)isoxazol-3-yl)urea, That Showed Potent Activity in a Psoriatic Animal Model” (J Med Chem, 2016):
Active and inactive are the calls of the source. No cut-off for these calls is given here.

Experiments:
Mus musculus [1] = species: Mus musculus; experiment: Antipsoriatic activity in K14-VEGF transgenic mouse model of psoriasis assessed as lower left quadrant FLT3+/CD11c+/B220+ pDC cells in psoriatic plaque lesion at 0.05% applied tropically over lesion for continuous 29 days by flow cytometric analysis (reference value: 4.97%); assay type: functional
BMDC = experiment: Decrease in IFN-gamma level in Balb/c mouse BMDCs at 10 nM treated on day 9 post 9 days of FLT3L-stimulation measured after 12 hrs by ELISA; assay type: functional, cell-based
Outline: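 BALB/c bone marrow cells were plated at 1×10^6/ml in RPMI-1640 with 10% FCS, 10^-4 M 2-ME, pyruvate, antibiotics and FLT3L for 9 days. On day 9, compound in DMSO or 0.1% DMSO was added. After 12 h, supernatant IFN-γ and IL-23 were measured by ELISA. Three independent experiments.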

Mus musculus [2] = species: Mus musculus; experiment: Antipsoriatic activity in K14-VEGF transgenic mouse model of psoriasis assessed as lower left quadrant DC cells expressing FLT3 and CD11c in psoriatic plaque lesion at 0.05% applied tropically over lesion for continuous 29 days by flow cytometric analysis (reference value: 72.7%); assay type: functional
Mus musculus [3] = species: Mus musculus; experiment: Antipsoriatic activity in K14-VEGF transgenic mouse model of psoriasis assessed as upper left quadrant DC cells expressing FLT3 and CD11c in psoriatic plaque lesion at 0.05% applied tropically over lesion for continuous 29 days by flow cytometric analysis (reference value: 9.62%); assay type: functional
Mus musculus [4] = species: Mus musculus; experiment: Antipsoriatic activity in K14-VEGF transgenic mouse model of psoriasis assessed as improvement of psoriatic symptoms at 0.05% applied tropically over lesion for continuous 21 days by macroscopic analysis relative to vehicle control; assay type: functional, organism-based
Outline: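 Homozygous K14-VEGF mice, 3–4 months old, with moderate to serious psoriasis. Lesions smeared with cream with or without 0.05% compound for 3 weeks, then observed untreated for another 15 days. Head and neck photographed on days 0, 21 and 36 for macroscopic assessment.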

[5] = target: T1, Receptor-type tyrosine-protein kinase FLT3 (Mus musculus) (UniProt Q00342); experiment: Inhibition of FLT3 in mouse BMDCs assessed as suppression of STAT5 phosphorylation at 10 and 100 nM treated on day 9 post 9 days of FLT3L-stimulation measured after 1 hr by Western blot analysis
T1 sequence (whole entry): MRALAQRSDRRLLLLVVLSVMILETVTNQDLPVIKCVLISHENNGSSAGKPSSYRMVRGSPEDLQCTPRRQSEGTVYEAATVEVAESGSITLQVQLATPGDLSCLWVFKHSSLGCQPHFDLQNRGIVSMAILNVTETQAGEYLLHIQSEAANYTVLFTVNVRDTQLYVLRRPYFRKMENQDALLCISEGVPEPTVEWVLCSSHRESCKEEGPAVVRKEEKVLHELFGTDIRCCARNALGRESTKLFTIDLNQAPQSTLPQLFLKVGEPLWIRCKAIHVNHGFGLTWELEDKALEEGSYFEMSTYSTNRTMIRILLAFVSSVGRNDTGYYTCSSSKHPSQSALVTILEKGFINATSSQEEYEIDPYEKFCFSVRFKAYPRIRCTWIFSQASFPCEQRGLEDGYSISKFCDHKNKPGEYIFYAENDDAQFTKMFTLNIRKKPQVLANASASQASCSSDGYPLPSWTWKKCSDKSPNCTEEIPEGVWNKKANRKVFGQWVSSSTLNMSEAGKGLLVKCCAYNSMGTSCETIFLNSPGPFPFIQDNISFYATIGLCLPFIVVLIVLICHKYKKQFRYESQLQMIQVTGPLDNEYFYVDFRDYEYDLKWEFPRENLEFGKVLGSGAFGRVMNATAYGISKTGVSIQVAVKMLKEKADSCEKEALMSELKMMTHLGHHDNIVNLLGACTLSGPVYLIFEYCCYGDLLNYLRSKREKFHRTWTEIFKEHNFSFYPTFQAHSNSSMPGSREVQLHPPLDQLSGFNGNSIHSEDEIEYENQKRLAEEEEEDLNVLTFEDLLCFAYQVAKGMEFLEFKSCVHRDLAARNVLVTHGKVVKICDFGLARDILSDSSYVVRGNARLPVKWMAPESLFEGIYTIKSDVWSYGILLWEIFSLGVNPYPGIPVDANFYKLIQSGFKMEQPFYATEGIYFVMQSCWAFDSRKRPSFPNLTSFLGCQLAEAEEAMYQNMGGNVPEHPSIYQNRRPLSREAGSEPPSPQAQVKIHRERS
Outline: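 Bone marrow cells were cultured 9 days with FLT3L in supplemented RPMI-1640, then exposed to compound or 0.1% DMSO for 1 h on day 9. Whole cells were lysed and immunoblotted with rabbit antibodies to STAT3, STAT5, pSTAT3 and pSTAT5. Three independent experiments.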

[6] = target: T1, Receptor-type tyrosine-protein kinase FLT3 (Mus musculus); experiment: (§1) Inhibition of FLT3 in Balb/c mouse BMDCs assessed as suppression of FLT3L-induced pDC formation measured as upper right quadrant cells level treated on day 9 post 9 days of FLT3L-stimulation measured after 24 hrs by CD11c PerCP and CD45R/B220 FITC staining based flow cytometric analysis (reference value: 14.9%); design: scale not given: the % may be the effect or the level left
Outline: (§2)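 BALB/c bone marrow cells were cultured at 1×10^6/ml with FLT3L in supplemented RPMI-1640 for 9 days. Compound in DMSO or 0.1% DMSO was added on day 9 for 24 h. Cells were stained for 30 min with CD11c PerCP plus B220 FITC (pDC: CD11c+ B220+) or MHC II FITC (mDC: CD11c+ MHC II+), then analysed by flow cytometry. Three independent experiments.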

[7] = target: T1, Receptor-type tyrosine-protein kinase FLT3 (Mus musculus); experiment: as §1, with “mDC” for “pDC”, “left” for “right”, “I-A/I-E (MHC class II)” for “CD45R/B220”, “31.8%)” for “14.9%)”; design: scale not given: the % may be the effect or the level left; outline: as §2
Mus musculus [8] = species: Mus musculus; experiment: Antipsoriatic activity in K14-VEGF transgenic mouse model of psoriasis assessed as lower left quadrant FLT3+/CD11c+/MHC-II+ mDC cells in psoriatic plaque lesion at 0.05% applied tropically over lesion for continuous 29 days by flow cytometric analysis (reference value: 35.2%)

- inhibition [5]: Active
- Activity [6]: 7.84%
- Activity [7]: 23.5%
Structure (SMILES): CC(C)(C)c1cc(NC(=O)Nc2ccc(Oc3ncnc4[nH]ncc34)c(F)c2)no1
- Activity (Mus musculus [1]): 11%
- inhibition (BMDC): Active
- Activity (Mus musculus [2]): 89.5%
- Activity (Mus musculus [3]): 3.22%
- Activity (Mus musculus [4]): Active
- Activity (Mus musculus [8]): 8.58%
